# Source: PubChem (several laboratories)
# Sampled rows, rich in hits. Any-hit rate of the full collection: about 3.1%.
# PAFAH2 inh = PAFAH2 (human) inhibition; recombinant PAFAH2, FP-rhodamine activity probe, fluorescence polarization; Q99487; hit rate 0.99% among 340,000; AID 492956; inhibition, % at 3.39 µM;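 active means inhibition above the mean over all tested compounds plus 3 SD, cut at about 30% in these data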;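 further: inhibitors block probe labeling of enzyme so polarization drops; 0% = enzyme with DMSO and 100% = wells lacking PAFAH2 protein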
# pPAFAH FP inh = inhibitors of human plasma PAF acetylhydrolase (pPAFAH). Q13093. recombinant pPAFAH, FP-rhodamine probe fluorescence polarization. inhibition, % at 3.39 µM. hit rate 1.5% among 330,000. AID 463082;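 active means inhibition above the mean inhibition across the screen plus 3 SD, cut at about 25% in these data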;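 further: inhibitors block binding of the rhodamine activity-based probe so polarization drops; 0% = enzyme with DMSO and 100% = wells lacking pPAFAH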
# PAFAH1B3 FP inh = inhibitors of human PAFAH1B3; Q15102; recombinant PAFAH1B3, FP-rhodamine probe, fluorescence polarization; inhibition, % at 3.39 µM; hit rate 0.28% among 340,000;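 active means inhibition above the screen-wide average of all tested compounds plus 3 SD, cut at about 25% in these data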;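 further: 0% = enzyme with DMSO only and 100% = wells lacking PAFAH1B3 protein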
# Target sequence (Q15102 whole entry, looked up): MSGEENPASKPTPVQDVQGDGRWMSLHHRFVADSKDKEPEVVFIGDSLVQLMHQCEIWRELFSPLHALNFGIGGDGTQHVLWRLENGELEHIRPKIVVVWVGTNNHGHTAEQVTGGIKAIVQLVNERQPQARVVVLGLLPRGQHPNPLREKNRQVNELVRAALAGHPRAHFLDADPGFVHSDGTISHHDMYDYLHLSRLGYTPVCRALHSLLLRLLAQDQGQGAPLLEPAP
# Apaf1 inhib = inhibitors of human Apaf-1 apoptosome; O14727; reconstituted apoptosome caspase-3 activity, DEVD-Rh110 fluorescence; inhibition, % at 20 µM; hit rate 0.71% among 330,000; AID 489030; active means inhibition of at least 40% at 20 µM;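 further: plate controls were DMSO wells for no effect and DEVD-CHO caspase inhibitor wells for full effect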
#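 System: reconstituted apoptosome with Apaf-1, cytochrome c, caspase-9, procaspase-3, dATP; Signal: Rh110 fluorescence intensity; Schedule: 30 min compound preincubation, 50 min activation, room temperature; Reagent: cytochrome c trigger plus (Z-DEVD)2-Rh110 caspase-3 substrate.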
# PAFAH1B2 inh = blocks human PAF acetylhydrolase 1b catalytic subunit 2; inhibition, % at 3.39 µM; hit rate 1.2% among 340,000; P68402; recombinant PAFAH1B2, FP-rhodamine activity probe, fluorescence polarization; AID 492953;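 active means inhibition above the mean of all tested compounds plus 3 SD, cut at about 24% in these data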;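 further: 0% = enzyme with DMSO and 100% = wells lacking PAFAH1B2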
# Target sequence (P68402 whole entry, looked up): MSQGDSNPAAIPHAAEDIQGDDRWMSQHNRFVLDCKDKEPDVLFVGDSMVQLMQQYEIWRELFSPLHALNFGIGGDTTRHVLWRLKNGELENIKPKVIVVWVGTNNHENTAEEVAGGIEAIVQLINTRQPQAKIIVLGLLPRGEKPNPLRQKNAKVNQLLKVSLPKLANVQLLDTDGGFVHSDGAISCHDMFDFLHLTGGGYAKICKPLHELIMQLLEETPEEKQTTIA
# Active calls of the source: *; nt = no result shown.
SMILES,PAFAH2 inh,pPAFAH FP inh,PAFAH1B3 FP inh,Apaf1 inhib,PAFAH1B2 inh
Cc1ccc(N2CC(C(=O)Nc3c4c(nn3C(C)(C)C)CS(=O)(=O)C4)CC2=O)cc1 (configuration not stated),-3,-3,-2,3,-4
COc1ccc(OC)c(Nc2nc(-c3sc(NC(=O)CC(C)C)nc3C)cs2)c1,3,30*,10,-8,8
COc1ccccc1NC(=O)COC(=O)c1ccc2c(c1)OCCO2,6,3,-2,-18,2
Cc1ccc(C(=O)N(C)CCOc2ccccc2)cc1S(=O)(=O)N1CCOCC1,-4,-1,4,-2,4
O=[N+]([O-])c1ccccc1/C=C/C=N/n1c(-c2ccc(Cl)cc2)n[nH]c1=S,4,27*,3,-12,0
CN(CC(=O)Nc1ccc(Cl)c(C(F)(F)F)c1)C(=O)CCCNC(=O)c1ccc(Cl)cc1,1,31*,3,14,53*
CN(CC1CCOCC1)C(=O)CC1C(=O)NCCN1Cc1cccc(C(F)(F)F)c1 (configuration not stated),5,nt,3,16,4
CCCCn1c(N)c(C(=S)NC(=O)CC(C)(C)C)c(=O)n(C)c1=O,-2,-2,4,-2,27*
CC(C)(C)NC(=O)C[C@H]1C[C@H](C(=O)N2CCCCC2)[C@@]2(CCc3ccccc3)c3[nH]c4cc(-c5ccco5)ccc4c3CCN2C1=O,-4,8,11,15,3
CC1(C)Cc2c(sc3nc(=S)[nH]c(N)c23)CO1,nt,-7,nt,3,nt
COC(=O)CNC(=O)Cc1c(C)n(C(=O)c2ccc(Cl)cc2)c2ccc(OC)cc12,-3,15,-4,17,0
O=C1NC[C@@H](c2ccccc2)OC(=O)[C@@H](Cc2ccc(F)cc2)C/C=C\C[C@@H]1CC(=O)N(CCO)Cc1ccccc1,11,26*,-3,32,64*
Cc1nc(N)sc1-c1csc(N(C)c2ccc(O)cc2)n1,5,27*,6,-3,3
CN1C(=O)C(C)(C)c2cc(S(=O)(=O)NCC3CCC(C(=O)NCc4ccccc4)CC3)ccc21 (configuration not stated),5,10,2,10,0
CCOC(=O)C1CCN(C(=O)c2cc3cc4ccc(OC)cc4nc3o2)CC1,2,3,3,2,1
CC(C)(C)c1ccc(C(=O)NN2C(=O)CSC2=S)cc1,-11,8,-2,-5,25*
CC1=NN(c2ccc(Br)cc2)C(=O)/C1=C/c1ccc(-c2ccccc2C(=O)O)o1,16,0,5,78*,-3
O=C(COC(=O)c1ccc(O)cc1)Nc1ccc(Cl)cc1,nt,27*,nt,6,nt
O=C(CN1C(=O)NC(c2ccccc2)(c2ccccc2)C1=O)Nc1ccc2[nH]c(=O)[nH]c2c1,-5,25*,0,-16,-1
O=C(COC(=O)C1(c2ccccc2F)CCCC1)N1CCc2ccccc21,-2,4,7,6,4
Cc1cccc(NS(=O)(=O)c2ccc(C)c(C(=O)NCc3ccccn3)c2)c1,3,nt,2,4,1
CC1CCN(S(=O)(=O)c2cnc(Cl)c(Br)c2)CC1,-2,1,-3,-3,26*
C=CCn1c(SCC#N)nc2c(c1=O)C(C)(C)Cc1ccccc1-2,0,5,2,14,25*
COc1cccc(CNC(=O)CCn2ccc3cc(S(=O)(=O)N4CCC(C)CC4)ccc32)c1,4,4,7,12,25*
O=C(CCCN1C(=O)NC2(CCCC2)C1=O)Nc1ccc(Cl)c(S(=O)(=O)N2CCOCC2)c1,2,nt,-1,-6,1
SMILES,PAFAH2 inh,pPAFAH FP inh,PAFAH1B3 FP inh,Apaf1 inhib,PAFAH1B2 inh
COc1ccccc1NC(=O)COC(=O)CCC(=O)c1cccs1,4,nt,3,2,6
COc1ccc(NS(=O)(=O)c2cccc(C(=O)OCC(=O)N3CCN(c4ccc(OC)cc4)CC3)c2)cc1,0,28*,10,19,8
CC(C)(C)OC(=O)C[C@H]1C/C=C\C[C@@H](CC(=O)N(CCO)Cc2ccccc2)C(=O)NC[C@@H](c2ccccc2)OC1=O,5,0,7,19,10
CCOc1ccc(CN(C)CC(=O)Nc2cccc(S(=O)(=O)N(C)c3ccccc3)c2)cc1,-3,28*,1,4,1
NC1=NC(=O)/C(=C\c2ccco2)S1,21,30*,14,-5,8
COc1ccc(C(CNC(=O)c2ccc(NS(=O)(=O)c3ccc(F)c(C)c3)cc2)N2CCCC2)cc1 (configuration not stated),0,nt,4,nt,6
CN1CCN(c2ccccc2NC(=O)c2ccc(-c3ccc(Br)cc3)o2)CC1,-7,0,4,16,8
COC(=O)C(NC(=O)c1ccccc1Cl)(Nc1ncc(S(=O)(=O)c2ccc([N+](=O)[O-])cc2)s1)C(F)(F)F (configuration not stated),2,2,6,11,26*
COC(c1ccc(Cl)cc1)(c1ccc(Cl)cc1)C(Oc1nc(C)cc(C)n1)C(=O)O (configuration not stated),6,-2,8,-2,6
CCCN(CC(=O)Nc1ccccc1OC)C(=O)c1cc(S(=O)(=O)NCc2ccccc2)ccc1C,0,4,5,62*,0
